In series [1] the target is T1, Monocarboxylate transporter 1 (Rattus norvegicus, UniProt P53987).
T1 sequence (P53987 whole entry): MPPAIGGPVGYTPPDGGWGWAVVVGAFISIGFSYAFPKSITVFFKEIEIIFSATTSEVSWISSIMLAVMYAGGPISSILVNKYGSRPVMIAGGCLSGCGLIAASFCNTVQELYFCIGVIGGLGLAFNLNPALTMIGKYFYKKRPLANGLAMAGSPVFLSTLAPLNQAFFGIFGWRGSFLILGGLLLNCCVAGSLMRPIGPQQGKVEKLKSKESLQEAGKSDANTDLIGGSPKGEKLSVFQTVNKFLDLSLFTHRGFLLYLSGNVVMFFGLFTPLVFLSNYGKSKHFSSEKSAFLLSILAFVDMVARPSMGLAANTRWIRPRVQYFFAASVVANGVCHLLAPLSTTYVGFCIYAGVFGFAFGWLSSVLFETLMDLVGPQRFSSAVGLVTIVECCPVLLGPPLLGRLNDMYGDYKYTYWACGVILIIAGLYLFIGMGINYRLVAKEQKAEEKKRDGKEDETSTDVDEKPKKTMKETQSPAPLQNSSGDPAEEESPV
The series can be described thus: Inhibition of MCT1-mediated lactate transport in rat RBE4 cells incubated for 15 mins by [14C]-lactate uptake assay. Format: cell-based. An outline of the steps:
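MCT1 inhibition measured as [14C]-lactate uptake in rat brain endothelial RBE4 cells, which highly express MCT1 (Western blot). IC50 is the test-compound concentration causing 50% transport inhibition.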

Series [2] is described as follows: Solubility in water. It counts as physicochemical.
The subject of series [3] is Mus musculus. The series can be described thus: Toxicity in CD1(ICR) mouse assessed as survival at 6.67 mg/kg, ip bid for 3 weeks. Format: organism-based. To be noted: in vivo, 504 h. An outline of the steps: (§1)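 Healthy ICR mice were given 6.67 mg/kg ip, twice daily, in 0.1% DMSO in saline for three weeks. Survival and body weight gain were recorded and compared with a control group.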

Series [4] has as its system Mus musculus. Description: Toxicity in CD1(ICR) mouse assessed as induction of weight gain at 6.67 mg/kg, ip bid for 3 weeks. It counts as organism-based. The conditions noted are these: in vivo, 504 h. The gist of the method:
as §1

Series [5] concerns Mus musculus. The series can be described thus: Toxicity in CD1(ICR) mouse assessed as survival at 50 mg/kg, po bid for 3 weeks. To be noted: in vivo, 504 h. Format: organism-based. The gist of the method:
(§2)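 In a follow-up systemic toxicity study, healthy ICR mice were dosed at 50 mg/kg either by oral gavage twice daily or ip once daily. Mortality and body weight gain were compared with a control group.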

The subject of series [6] is Mus musculus. The series can be described thus: Toxicity in CD1(ICR) mouse assessed as induction of weight gain at 50 mg/kg, po bid for 3 weeks. The conditions noted are these: in vivo, 504 h. It counts as organism-based. The gist of the method:
as §2

Series [7] relates to Mus musculus. Description: Toxicity in CD1(ICR) mouse assessed as survival at 50 mg/kg, ip qd for 3 weeks. It counts as organism-based. To be noted: in vivo, 504 h. The gist of the method: as §2
Series [8] relates to Mus musculus. Description: Toxicity in CD1(ICR) mouse assessed as induction of weight gain at 50 mg/kg, ip qd for 3 weeks. Format: organism-based. To be noted: in vivo, 504 h. The gist of the method: as §2
Series [9] in a line: Tmax in CD1(ICR) mouse at 100 mg/kg, ip by LC-MS/MS method. Format: ADME, organism-based. The conditions noted are these: in vivo. An outline of the steps:
(§3)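 Preliminary pharmacokinetics in ICR mice. Sixty mice were split into two groups and given 100 mg/kg, one group intraperitoneally and the other intragastrically.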

Series [10] is described as follows: Tmax in CD1(ICR) mouse at 100 mg/kg, ig by LC-MS/MS method. Format: ADME, organism-based. To be noted: in vivo, po. An outline of the steps:
as §3

Series [11] has as its system Mus musculus. Description: Drug elimination in CD1(ICR) mouse at 100 mg/kg, ip by LC-MS/MS method. It counts as ADME, organism-based. The conditions noted are these: in vivo. An outline of the steps:
as §3

The test system of series [12] is Mus musculus. The series can be described thus: Drug elimination in CD1(ICR) mouse at 100 mg/kg, ig by LC-MS/MS method. The conditions noted are these: in vivo, po. Format: ADME, organism-based. An outline of the steps: as §3
Series [13] has as its system Mus musculus. Description: Toxicity in CD1(ICR) mouse assessed as survival at 6.67 mg/kg, ip bid for 3 weeks. The conditions noted are these: in vivo, 504 h.
For series [14], the system named is Mus musculus. The series can be described thus: Toxicity in CD1(ICR) mouse assessed as induction of weight gain at 6.67 mg/kg, ip bid for 3 weeks. The conditions noted are these: in vivo, 504 h.

Experimental findings from ChEMBL document CHEMBL3580575, “Monocarboxylate transporter 1 inhibitors as potential anticancer agents” (ACS Med Chem Lett, 2015) are described below.

Each structure is given as a SMILES string. Where only a bound is given, the exact number is not on record here.

The IC50 is the point on the concentration scale where inhibition reaches its midpoint. Higher therefore signals weaker potency. With `Cc1ccc(/C=C(\C#N)C(=O)O)cc1`, the IC50 in series [1] worked out at 500 nM.
Take `CCCCCN(CCCCC)c1ccc(/C=C(\C#N)C(=O)O)c(OC)c1`: 34 nM corresponded to half-maximal inhibition in series [1] (IC50).
A word on the solubility: it is how much of the substance goes into solution per volume. What is called Tmax is the time from dosing to the highest level. In turn, `COc1cc(N(c2ccccc2)c2ccccc2)ccc1/C=C(\C#N)C(=O)[O-].[Na+]` came in with a concentration for half-maximal inhibition (IC50) in series [1] of 11 nM. For the same compound, the concentration in solution in series [2] (solubility) was 1000 µg/mL. Besides, the Activity result with Mus musculus [3], with Mus musculus [4], with Mus musculus [5], in the series on Mus musculus [6], in the series on Mus musculus [7] and in the series on Mus musculus [8] was “Non-toxic” in each case. For the same compound, the Activity entry in the series with Mus musculus [13] and in the series with Mus musculus [14] was “Non-toxic” in each case. Moreover, the Tmax in [9] is 15 min; in series [10], 18 min. Moreover, the Drug excretion entry with Mus musculus [11] and with Mus musculus [12] was “<= 24 hr” each time.
As to `CCCCCCN(CCCCCC)c1ccc(/C=C(\C#N)C(=O)O)cc1`, in series [1], the IC50 was found to be 880 nM.
On the same count and under the same terms, the result for `C=CCN(CC=C)c1ccc(/C=C(\C#N)C(=O)O)c(OC)c1` reads 29 nM; that for `N#C/C(=C\c1ccc(F)cc1)C(=O)O`, 500 nM.
The same measure, in the same setting: then `CC(C)CN(CC(C)C)c1ccc(/C=C(\C#N)C(=O)O)cc1`, with 100 nM; and `CCCCCN(CCCCC)c1ccc(/C=C(\C#N)C(=O)O)cc1`, with 140 nM.
Same read-out and setting: then `C=CCN(CC=C)c1ccc(/C=C(\C#N)C(=O)O)cc1`, with 110 nM; and `N#C/C(=C\c1ccc(C#N)cc1)C(=O)O`, with 500 nM.
In turn, `CCN(CC)c1ccc(/C=C(\C#N)C(=O)O)cc1` had an IC50 in series [1] of 70 nM.
Turning to `N#C/C(=C\c1ccc(N2CCCCC2)cc1)C(=O)O`, in series [1], the IC50 is 140 nM.
Same read-out and setting: then `N#C/C(=C\c1ccc(N2CCCC2)cc1)C(=O)O`, with 70 nM; and `CCCCN(CCCC)c1ccc(/C=C(\C#N)C(=O)O)cc1`, with 30 nM.
On the same count and under the same terms, the result for `CCc1ccc(/C=C(\C#N)C(=O)O)cc1` reads 500 nM.
With `COc1cc(N2CCCC2)ccc1/C=C(\C#N)C(=O)[O-].[Na+]`, half-maximal inhibition in [1] (IC50) was put at 48 nM. In [2], this compound yielded a solubility of over 7000 µg/mL.
Consider `N#C/C(=C\c1ccc2c(c1)OCO2)C(=O)O`, for which the midpoint of inhibition in [1], the IC50, lay at 500 nM.
Still for that read-out and setting: then `N#C/C(=C\c1ccc(N(c2ccccc2)c2ccccc2)cc1)C(=O)O`, with 30 nM.
In [1], `COc1cc(N2CCCCC2)ccc1/C=C(\C#N)C(=O)[O-].[Na+]` displayed an IC50 of 25 nM. Also, the solubility in series [2] was over 7000 µg/mL.
As to `C#CCN(CC#C)c1ccc(/C=C(\C#N)C(=O)O)cc1`, half-maximal inhibition in series [1] (IC50) was put at 400 nM.
The same measure, in the same setting: then `COc1ccc(/C=C(\C#N)C(=O)O)cc1`, with 500 nM; and `N#C/C(=C\c1ccc([N+](=O)[O-])cc1)C(=O)O`, with 500 nM.
Same read-out and setting: the result for `CCCN(CCC)c1ccc(/C=C(\C#N)C(=O)O)c(OC)c1` reads 12 nM; that for `COc1cc(N(CC(C)C)CC(C)C)ccc1/C=C(\C#N)C(=O)O`, 11 nM.
In turn, `CCCN(CCC)c1ccc(/C=C(\C#N)C(=O)O)cc1` gave an IC50 in series [1] of 10 nM.
Same read-out and setting: the result for `N#C/C(=C\c1ccc(Cl)cc1)C(=O)O` reads 500 nM; that for `CN(C)c1ccc(/C=C(\C#N)C(=O)O)cc1`, 140 nM; that for `N#C/C(=C\c1ccc(Br)cc1)C(=O)O`, 500 nM.
